This is a sample that favours compounds with a hit; in the whole collection about 9.5% have one here.
Jurkat viability: reduces viability or proliferation of Jurkat cells | Jurkat E6.1 viability, ATP luminescence, 48 h | inhibition, % at 4 µM | actives 1.2% (n = 56,000);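 active means inhibition above the mean inhibition of all tested compounds plus 3 SD, cut at about 28% in these data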
mHtt clearance: compounds clearing mutant huntingtin protein | HeLa Exon1htt(103Q)mCFP, aggregate imaging; zero = plate's median compound well | inhibition, % at 1.5 µM | actives 0.42% (n = 47,000);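 active means inhibition of aggregate fluorescence above about 70%, also judged a hit by eye on the cell image, limit read from the data, passing the limit was not always enough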;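 further: cells exposed to compound for three days before fixation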
HEK293 NFkB inh: lowers PMA/ionomycin-induced NF-kB signal in HEK293 cells; HEK-293 NF-kB luciferase reporter, luminescence; inhibition, % at 3 µM; actives 0.21% (n = 62,000); AID 465;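 active means inhibition above the mean of all tested compounds plus 3 SD, cut at about 40% in these data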;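 further: 0% = stimulated DMSO wells and 100% = 10 µM reference inhibitor 5653914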
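Material: HEK-293 cells with stable firefly luciferase reporter driven by four HIV NF-kB elements / Also added: PMA plus ionomycin mix as NF-kB-activating stimulus / Compound dosing: 3 µM once, 0.30% DMSO / Times: 1 h pretreatment, 16 h stimulation, 37 °C / Signal: luminescence / Evaluation: per-plate % inhibition versus controls / Benchmarks: DMSO and 10 µM reference inhibitor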
M1 ag: activates the M1 muscarinic receptor | CHO-M1 cells, Fluo-4 calcium fluorescence, agonist mode; active compounds read high | B-score at 10 µM | actives 3% (n = 64,000);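 active means fluorescence rise, raw or as B-score row- and column-corrected plate score, outside the 99.7% band of its plate's samples, either direction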
D1 allo mod: allosterically modulates the human D1 dopamine receptor. P21728. HEK293 D1, CRE-luciferase, dopamine EC30 potentiation; actives deviate in either direction. B-score at 10 µM. actives 5.9% (n = 58,000). AID 641;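 active means luminescence count or its row- and column-corrected plate score outside the 99.7% band of the plate's sample wells, on either side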
Target sequence (P21728 whole entry, looked up): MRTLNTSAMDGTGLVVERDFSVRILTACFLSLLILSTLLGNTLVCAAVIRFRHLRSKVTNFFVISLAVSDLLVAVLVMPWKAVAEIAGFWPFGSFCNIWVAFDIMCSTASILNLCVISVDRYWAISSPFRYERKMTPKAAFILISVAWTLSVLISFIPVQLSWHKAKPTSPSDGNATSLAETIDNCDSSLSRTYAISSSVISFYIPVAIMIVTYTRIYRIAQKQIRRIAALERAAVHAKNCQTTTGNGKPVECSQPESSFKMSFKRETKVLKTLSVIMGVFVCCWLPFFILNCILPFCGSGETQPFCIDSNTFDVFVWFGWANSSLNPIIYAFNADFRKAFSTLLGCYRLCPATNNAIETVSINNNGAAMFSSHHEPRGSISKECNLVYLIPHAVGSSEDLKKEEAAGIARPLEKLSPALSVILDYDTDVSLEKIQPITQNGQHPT
M1 antagonist: blocks the rat M1 muscarinic receptor response to acetylcholine. CHO-M1 cells, Fluo-4 calcium, ACh EC80 antagonist mode; active compounds read low. B-score at 10 µM. P08482. actives 3.4% (n = 64,000);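 active means calcium fluorescence response, raw or row-and-column corrected B-score, differing from the plate sample mean either way at a set confidence level, mostly lower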
M1 antag confirm: M1 muscarinic receptor (rat) antagonism, confirmed. shares compounds with M1 antagonist. CHO-M1 cells, Fluo-4 calcium, ACh EC80 antagonism; active compounds read low. calcium response (max-min fluorescence) at 10 µM. actives 43% (n = 1,700);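 active means calcium response below the same-plate mean of wells given acetylcholine alone at its 80%-effect dose, minus 3 SD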;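 further: raw fluorescence intensity difference in arbitrary instrument units and not normalized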
mGluR4 antag: mGluR4 (human) activity, M1 antagonist secondary assay; actives 0.9% (n = 1,700); fluorescence response (max-min) at 10 µM; CHO-mGluR4 calcium flux, Fluo-4 fluorescence, glutamate EC80; active compounds read low; shares compounds with M1 antagonist;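 active means fluorescence response below the plate's average for near-maximal glutamate wells, less 3 SD of those wells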;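 further: raw unnormalized fluorescence span taken in the window right after glutamate addition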
Numbers without * were called inactive; . = no result shown.

SMILES	Jurkat viability	mHtt clearance	HEK293 NFkB inh	M1 ag	D1 allo mod	M1 antagonist	M1 antag confirm	mGluR4 antag
CCOC(=O)Nc1ccc2c(c1)N(C(=O)CCN1CCN(C)CC1)c1ccccc1S2	.	-3	.	.	.	.	.	.
CN1C(=S)SC(/[N+]([O-])=C\c2cccs2)C1(C)C (stereo unspecified)	9	.	12	0.68	-7.5*	-8*	610	243
COCC(COCCCNC(=O)Nc1ccc(Br)cc1)OC (stereo unspecified)	10	.	9	-0.34	-0.36	-1.6*	553	214
CS(=O)(=O)N(CC(=O)O)c1ccc2c(c1)OCO2	1	-48	15	-0.035	0.67	-4.1*	655	254
CCOC(=O)C1CCCN(C(=O)Cc2ccc(OC)c(OC)c2)C1 (stereo unspecified)	1	-3	-11	-0.01	.	0.17	.	.
COc1ccc(-c2nnc(SCC(=O)NC(=O)NCc3ccco3)o2)cc1	.	26	15	-0.34	-0.65	-0.014	.	.
COc1ccc(S(=O)(=O)NC(CC(=O)N2CCc3ccccc32)c2ccco2)cc1 (stereo unspecified)	9	27	8	.	.	.	.	.
COc1ccc(-c2nc(CSCC(=O)N3CCN(C4CCCCC4)CC3)c(C)o2)cc1OC	3	.	-9	-1.1	1.3	-0.89	.	.
Cc1onc(-c2c(Cl)cccc2Cl)c1C(=O)N1CCc2ccccc21	7	-28	0	0.5	-4.8*	-8.3*	120*	226
CCSc1nc2c([nH]c3ccccc32)c(=O)n1C	-4	.	12	-0.12	3.3	-4.2*	443	214
Cc1ccc(-c2ccc(CCC(=O)O)n2Cc2ccco2)cc1	.	.	21	0.62	-0.79	-0.37	.	.
O=[N+]([O-])c1cc(/C=N/OCc2c(Cl)cccc2Cl)ccc1N1CCOCC1	.	6	.	.	.	.	.	.
Cc1nc2c(cnn2-c2ccccc2Cl)c(=O)n1-c1ccc(C(C)C)cc1	.	17	.	.	.	.	.	.
CC1=C(C(=O)N2CCCCC2)C(c2cccs2)C2=C(CCCC2=O)N1 (stereo unspecified)	-4	-62	12	0.53	0.64	0.26	.	.
CCOC(=O)C1=C(N)c2ccccc2CC1C(C)C (stereo unspecified)	.	.	.	0.016	-0.78	-0.029	.	.
Cc1cc(N2CCN(c3nc(N4CCOCC4)nc4ccccc34)CC2)c2ccccc2n1	1	.	18	0.28	.	-7.1*	24*	239
CCCNC(=O)Cn1nc(C(F)(F)F)c2c1CCCC2	.	-30	.	.	.	.	.	.
Cc1ccc(-n2c(=O)c3c4c(sc3n3c(C)nnc23)COC(C(C)C)C4)cc1 (stereo unspecified)	.	42	.	1.2	.	-0.36	.	.
CCC(=O)Nc1cc(Cl)ccc1N1CCN(C(=O)CC)CC1	-3	.	8	0.01	.	-4.9*	692	294
CCOC(=O)Cn1c(=O)oc2cc(S(=O)(=O)NCCc3ccc(OCC)c(OCC)c3)ccc21	-2	-2	14	-0.15	-0.89	-2.3*	650	198
CCOc1ccc(CN2CCNC(=O)C2CC(=O)OC)cc1 (stereo unspecified)	3	16	5	-0.67	0.15	-2.9*	657	255
Cn1c(C(=O)NCCCN2CCCCCC2)cc2c(=O)n(C)c3ccccc3c21	-1	-123	19	-0.039	2.1	-3.2*	511*	190
O=C(NC1CCN(Cc2ccccc2)CC1)C1COc2ccccc2O1 (stereo unspecified)	0	-5	-6	-0.023	-3.9*	-4.5*	377*	252
CCOc1ccccc1N1CCN(C(=O)C2c3ccccc3Oc3ccccc32)CC1	.	39	.	.	.	.	.	.
CN(CCCn1c(=S)[nH]c2ncccc2c1=O)Cc1ccccc1	-2	.	18	-1.1	.	-3.3*	471	221
SMILES	Jurkat viability	mHtt clearance	HEK293 NFkB inh	M1 ag	D1 allo mod	M1 antagonist	M1 antag confirm	mGluR4 antag
CCN(CC)S(=O)(=O)c1ccc(Cl)c(OC)c1	.	-7	.	.	.	.	.	.
COCCn1c(SCC(=O)NCc2ccc3c(c2)OCO3)nnc1-c1c[nH]c2ccccc12	-3	.	6	-0.054	-0.73	-0.15	.	.
COc1ccccc1-c1noc(-c2ccccc2)n1	0	.	-29	-0.0044	-0.52	-17*	506*	263
CCN(CC)c1ccc(C2C(C(=O)OC)=C(C)NC(C)=C2C(=O)OC)cc1	-8	10	12	-0.19	-1.3	-2.7*	209*	249
CCCCc1cc(=O)oc2c(CN3CCCC3)c(O)ccc12	.	-24	.	-0.65	.	-2.3*	522	190
Oc1ccccc1-c1nc(NCCN2CCOCC2)c2ccccc2n1	.	.	.	6.9	.	-2.8*	614	157
C=CCOC(=O)COc1ccc2c(C)c(C)c(=O)oc2c1	-6	.	13	-0.012	0.94	-2.6*	704	197
Cc1ccc(CN(CC(=O)NCCc2ccccc2)C(=O)CCCC(=O)Nc2cc(C)on2)cc1	-2	-49	21	0.1	0.17	-0.013	.	.
CC(C)(C)C(=O)c1sc2nc(-c3cccs3)cc(C(F)(F)F)c2c1N	.	-207	.	.	.	.	.	.
CCN(CC)CCOc1cccc(C(C)C)c1	-2	.	6	-0.029	-1.2	-4.5*	294*	213
CCOc1ccc2c(c1)c1nnc(SCC(=O)N3CCC(C)CC3)nc1n2C	1	.	-7	1	-0.13	-4.6*	333*	231
Cc1cc(NC(=O)Cn2nnc3sc4c(c3c2=O)CCC(C(C)(C)C)C4)no1 (stereo unspecified)	-5	11	6	-0.18	4.2	0.023	.	.
CCN1CCCC1CNC(=O)C1CCN(Cc2nc(-c3cccc(Br)c3)oc2C)CC1 (stereo unspecified)	7	.	11	-0.96	0.24	-0.25	.	.
COC(=O)COc1nc(C)c(Br)c(OC)n1	4	-34	25	0.86	0.061	0.91	.	.
CCOC(=O)CCc1c(C)c2ccc(OCC(=O)OC(C)C)cc2oc1=O	-1	.	14	-0.69	.	-2.4*	546	233
CCN(CCCNC(=O)COc1cc(=O)n(C)c2ccccc12)c1cccc(C)c1	-7	-49	11	0.25	3.3	-1.9*	630	250
Cc1ccc(NC(=O)C2CCN(C(=O)NC3CCCCC3)CC2)cc1Cl	-4	15	13	-0.33	-0.92	0.23	.	.
CN1C(=S)SC(/[N+]([O-])=C\c2ccc(Cl)cc2)C1(C)C (stereo unspecified)	.	-20	.	.	.	.	.	.
CCOC(=O)c1ccc(NC(=O)c2ccc(CN3CCOCC3)cc2)cc1	53*	69	31	1.6	-1.4	-7.3*	418*	259
c1cc2[nH]snc2c2nc(C3CC3)nc12	4	58	17	0.3	-0.27	0.69	.	.
CC(C)Cn1c(SCc2nnc(-c3cccs3)o2)nc(O)cc1=O	-5	.	18	-0.34	-0.41	1.2	.	.
c1coc(CNc2nc(N3CCCCC3)nc3ccccc23)c1	2	.	9	2.7	-3.7*	-1.5*	465	203

Source: PubChem (several laboratories)
